Results reported in ChEMBL document CHEMBL1153903, “Tethered thiazolidinone dimers as inhibitors of the bacterial type III secretion system” (Bioorg Med Chem Lett, 2009).

Assay: Inhibition of T3SS-dependent SipA secretion in Salmonella Typhimurium
Design: species or system Salmonella enterica subsp. enterica serovar Typhimurium
How it was run: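 Salmonella typhimurium type III secretion read out as secretion of the substrate SipA into culture supernatants. Supernatant proteins TCA-precipitated, resolved by SDS-PAGE and Western blotted with anti-SipA antibody; IC50 derived from the reduction in secreted SipA.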

Row | SMILES | IC50
1 | COc1cc(/C=C2\S/C(=N\c3ccccc3)N(CC(=O)Nc3ccccc3NC(=O)CN3C(=O)/C(=C/c4cc(OC)c(O)c(OC)c4)S/C3=N\c3ccccc3)C2=O)cc(OC)c1O | 22 µM
2 | COc1cc(/C=C2\S/C(=N\c3ccccc3)N(CCCCCCNC(=O)CCCN3C(=O)/C(=C/c4cc(OC)c(O)c(OC)c4)S/C3=N\c3ccccc3)C2=O)cc(OC)c1O | 17 µM
3 | COc1cc(/C=C2\S/C(=N\c3ccccc3)N(c3ccccc3)C2=O)cc(OC)c1O | 83 µM
4 | COc1cc(/C=C2\S/C(=N\c3ccccc3)N(CCN3CCN(CCN4C(=O)/C(=C/c5cc(OC)c(O)c(OC)c5)S/C4=N\c4ccccc4)CC3)C2=O)cc(OC)c1O | 44 µM
5 | COc1cc(/C=C2\S/C(=N\c3ccccc3)N(CCCNC(=O)[C@H](CCCNC(=N)N)NC(=O)CN3C(=O)/C(=C/c4cc(OC)c(O)c(OC)c4)S/C3=N\c3ccccc3)C2=O)cc(OC)c1O | 48 µM
6 | COc1cc(/C=C2\S/C(=N\c3ccccc3)N(CC(=O)Nc3cccc(NC(=O)CN4C(=O)/C(=C/c5cc(OC)c(O)c(OC)c5)S/C4=N\c4ccccc4)c3)C2=O)cc(OC)c1O | 80 µM
7 | COc1cc(/C=C2\S/C(=N\c3ccccc3)N(CCCNC(=O)[C@H](Cc3ccc(-c4ccccc4)cc3)NC(=O)[C@H](CCCN)N3C(=O)/C(=C/c4cc(OC)c(O)c(OC)c4)S/C3=N\c3ccccc3)C2=O)cc(OC)c1O | 49 µM

Second part, the compound after the results:

Row | IC50 | SMILES
8 | 55 µM | COc1cc(/C=C2\S/C(=N\c3ccccc3)N(CCNC(=O)C3CCCN3C(=O)CN3C(=O)/C(=C/c4cc(OC)c(O)c(OC)c4)S/C3=N\c3ccccc3)C2=O)cc(OC)c1O (configuration not stated)
9 | 5 µM | COc1cc(/C=C2\S/C(=N\c3ccccc3)N(CCCCCCNC(=O)CN3C(=O)/C(=C/c4cc(OC)c(O)c(OC)c4)S/C3=N\c3ccccc3)C2=O)cc(OC)c1O
10 | 48 µM | COc1cc(/C=C2\S/C(=N\c3ccccc3)N(CCCNC(=O)CN3C(=O)/C(=C/c4cc(OC)c(O)c(OC)c4)S/C3=N\c3ccccc3)C2=O)cc(OC)c1O
11 | 65 µM | COc1cc(/C=C2\S/C(=N\c3ccccc3)N(CCCCCCNCCN3C(=O)/C(=C/c4cc(OC)c(O)c(OC)c4)S/C3=N\c3ccccc3)C2=O)cc(OC)c1O
12 | 47 µM | COc1cc(/C=C2\S/C(=N\c3ccccc3)N(CCCCNC(=N)NCCN3C(=O)/C(=C/c4cc(OC)c(O)c(OC)c4)S/C3=N\c3ccccc3)C2=O)cc(OC)c1O
